Rows were chosen to be rich in hits. Some 5.9% of all compounds tested hit in one or more screens of this group.
Pf Dd2 growth: inhibitors of Plasmodium falciparum Dd2 growth. P. falciparum Dd2 growth, SYBR Green, 72 h; active compounds read low. activity change, % at 10 µM. 94,000 compounds, 2.3% hits; in the data active = activity change below about -80%; inconclusive = no clear call, values can overlap the other calls
GASC1 inh: inhibitors of human demethylase GASC-1 KDM4C; GST-KDM4C 2-372, H3K9me3 peptide, LANCE TR-FRET; inhibition, % at 12.5 µM; 96,000 compounds, 0.15% hits;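 active = mean replicate inhibition above about 25%, with at least 55% of replicates also reaching it, limit read from the data, passing the limit was not always enough; inconclusive = only one of those two conditions met; inactive = neither condition met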
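System: N-terminal GST-fused human GASC-1 (KDM4C) fragment, residues 2-372; amount: enzyme final amount 10 nM; incubation: reaction 30 min RT, detection step 1 h RT; medium: HEPES buffer, pH 7.5, plus ascorbate; technique: LANCE TR-FRET, Eu antibody, ULight-streptavidin, EDTA, ex 340 nm, em 618/671 nm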
IDH1 mut inh: inhibitors of human IDH1 R132H | O75874 | IDH1 R132H reductase, diaphorase/resazurin fluorescence, 60 min | inhibition, % at 10 µM | 70,000 compounds, 0.18% hits | AID 624101; in the data active = inhibition above about 34%; inconclusive = no clear call, values can overlap the other calls; inactive = below about 11%;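 also: 0% = DMSO and 100% = no enzyme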
Target sequence (O75874 whole entry R132H): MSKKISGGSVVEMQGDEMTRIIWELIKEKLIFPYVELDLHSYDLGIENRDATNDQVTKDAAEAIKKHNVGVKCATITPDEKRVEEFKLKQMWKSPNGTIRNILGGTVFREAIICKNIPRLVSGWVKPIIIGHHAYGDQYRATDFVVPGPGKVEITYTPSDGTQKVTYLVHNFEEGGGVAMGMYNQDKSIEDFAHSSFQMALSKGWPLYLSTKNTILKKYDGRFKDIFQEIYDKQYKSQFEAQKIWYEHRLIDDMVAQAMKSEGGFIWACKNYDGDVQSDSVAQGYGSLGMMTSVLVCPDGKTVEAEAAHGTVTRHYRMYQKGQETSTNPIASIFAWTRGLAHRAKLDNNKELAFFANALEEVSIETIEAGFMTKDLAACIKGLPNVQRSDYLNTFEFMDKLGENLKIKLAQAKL
T cruzi growth-1: inhibitors of T. cruzi proliferation; T. cruzi beta-gal in NIH3T3, GalScreen luminescence, 90 h; AID 624255; inhibition, % at 8.34 µM; 77,000 compounds, 5.9% hits;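 active = mean inhibition above about 93%, with at least 55% of replicates each passing it, limit read from the data, passing the limit was not always enough; inconclusive = only one of those two conditions holds; inactive = neither condition holds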
T cruzi growth-2: Trypanosoma cruzi proliferation inhibition. inhibition, % at 8.35 µM. AID 651739. T. cruzi beta-gal in NIH3T3, GalScreen luminescence, 90 h. shares compounds with T cruzi growth-1. 5,600 compounds, 72% hits;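 active = mean replicate inhibition above about 95% and at least 55% of replicates individually reaching it, limit read from the data; inconclusive = only one of the two criteria is met; inactive = neither criterion is met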
T cruzi growth-3: inhibitors of T. cruzi proliferation; shares compounds with T cruzi growth-1; T. cruzi beta-gal in NIH3T3, GalScreen luminescence, 90 h; inhibition, % at 2.09 µM; 5,600 compounds, 21% hits;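 active = mean inhibition above about 95%, with at least 55% of replicates also reaching it, limit read from the data; inconclusive = meets just one of the two conditions; inactive = meets neither condition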;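 also: plate controls were neutral control median for no effect and positive control median for full effect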
3T3 cytotox: NIH/3T3 (mouse) viability loss | shares compounds with T cruzi growth-1 | NIH/3T3 viability, CellTiter-Glo ATP luminescence, 90 h | cytotoxicity (signal decrease), % at 8.35 µM | 5,600 compounds, 14% hits;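 active = mean signal decrease across replicates above about 35% based on untreated-well scatter, with enough replicates individually passing, limit read from the data; inconclusive = no rule stated though some were filed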;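 also: 0% = median of neutral control wells and 100% = median of positive control wells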
3T3 cytotox 2: cytotoxicity in mouse NIH/3T3 fibroblasts; shares compounds with T cruzi growth-1; NIH/3T3 viability, CellTiter-Glo ATP luminescence, 90 h; inhibition, % at 24.9 µM; 5,600 compounds, 56% hits; AID 651744;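 active = mean loss of cell viability signal at or above a set limit, and enough replicates individually reaching it; inconclusive = meets only the mean limit or only the replicate share; inactive = meets neither condition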;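 also: 0% = median of neutral control wells and 100% = median of positive control wells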
Active calls of the source: *; ? = inconclusive; · = not tested or not shown.

SMILES	Pf Dd2 growth	GASC1 inh	IDH1 mut inh	T cruzi growth-1	T cruzi growth-2	T cruzi growth-3	3T3 cytotox	3T3 cytotox 2
C[C@@H]1CCCCO[C@H](CN(C)C(=O)Nc2ccc(C(F)(F)F)cc2)[C@@H](C)CN([C@H](C)CO)C(=O)c2cc(NS(=O)(=O)c3ccc(Cl)cc3)ccc2O1	-56.6	0.9	-1.9	104.3*	98.7*	57.6	7.2	22.0
Cc1cc(C(=O)Nc2cccc3c2O[C@@H](CN(C)Cc2ccc(C(F)(F)F)cc2)[C@@H](C)CN([C@@H](C)CO)C3=O)n(C)n1	-22.0	-0.1	·	96.4*	78.8	-6.8	18.1	?
O=C(NC(Cc1ccc(O)cc1)C(=O)O)c1ccccc1 (stereo unspecified)	·	·	0.1	·	·	·	·	·
OC[C@@H]1[C@@H](c2ccc(C#Cc3cccnc3)cc2)[C@H]2CN(Cc3ccccc3F)CCCCN12	-73.3	-1.4	·	104.5*	106.8*	-0.9	32.5	101.8*
O=C(CSc1nc2ccccc2c(=O)n1-c1cccc(Cl)c1)Nc1cccc(Cl)c1	·	·	-0.1	·	·	·	·	·
C[C@@H]1CN([C@H](C)CO)C(=O)c2cc(NC(=O)Cc3cn(C)c4ccccc34)ccc2O[C@@H]1CN(C)Cc1ccc(Oc2ccccc2)cc1	-17.2	-1.3	-4.1	96.4*	100.9*	76.3	12.1	52.5*
Cc1ccc(-c2cc(C(=O)NCCCN3CCOCC3)c3cc(Br)ccc3n2)cc1	·	·	0.0	·	·	·	·	·
CC(=O)c1ccc(NC(=O)CNS(=O)(=O)c2cccc(Cl)c2)cc1	·	·	0.3	·	·	·	·	·
C[C@H]1CN([C@@H](C)CO)S(=O)(=O)c2ccc(C#Cc3ccccc3)cc2O[C@@H]1CN(C)C(=O)Nc1ccc2c(c1)OCO2	-52.6	-1.4	-0.2	130.8*	106.0*	75.5	19.5	12.6
Cc1ccccc1-c1ccc([C@@H]2[C@@H](CO)N3CCCCN(S(=O)(=O)c4cn(C)cn4)C[C@H]23)cc1	-37.0	-0.7	·	88.5	·	·	·	·
COc1ccc(-c2ccc3c(c2)O[C@H](CN(C)C(=O)Nc2ccccc2F)[C@@H](C)CN([C@@H](C)CO)S3(=O)=O)cc1	-70.0	-2.1	5.6	97.8*	108.1*	53.5	33.4	58.3*
Oc1c(C(Nc2ccccn2)c2cccc(F)c2)cc(Cl)c2cccnc12 (stereo unspecified)	·	·	-0.8	·	·	·	·	·
C[C@H]1CN([C@@H](C)CO)C(=O)c2cccc(NC(=O)NC3CCCCC3)c2O[C@H]1CN(C)Cc1ccc(-c2ccccc2)cc1	9.0	2.3	·	74.4	·	·	·	·
CCCC#Cc1ccc([C@H]2[C@H]3CN(S(=O)(=O)c4ccccc4F)CCCCN3[C@H]2CO)cc1	-10.5	0.6	·	?	111.3*	77.3	22.7	104.7*
O=S(=O)(c1ccccc1F)N1CCCCN2[C@H](C1)[C@H](c1ccc(-c3cccnc3)cc1)[C@@H]2CO	23.9	0.1	·	100.1*	97.8*	18.9	16.5	11.5
COc1ccc(C#Cc2ccc3c(c2)O[C@H](CN(C)S(=O)(=O)c2ccccc2F)[C@H](C)CN([C@@H](C)CO)S3(=O)=O)cc1	-68.9	-6.7	-0.1	·	·	·	·	·
CC(NS(=O)(=O)c1ccc(Br)cc1)C(=O)Nc1ccc(Cl)cc1Cl (stereo unspecified)	·	·	-0.2	·	·	·	·	·
CC(C)C#Cc1ccc([C@@H]2[C@@H](C#N)N(C(=O)C3CCC3)[C@@H]2CO)cc1	-14.2	0.4	·	89.7	·	·	·	·
COc1ccc(-c2ccc([C@H]3[C@@H](CO)N4CCCCN(S(=O)(=O)c5cccs5)C[C@H]34)cc2)cc1	-61.2	0.2	·	104.6*	105.7*	55.0	31.3	104.8*
COC(/C=C/C(OC(C)=O)C(C)OC(C)=O)C(O)C1CC=CC(=O)O1 (stereo unspecified)	·	·	-0.6	·	·	·	·	·
Cc1noc(C)c1S(=O)(=O)N(C)C[C@@H]1OCCCC[C@@H](C)Oc2ccc(NC(=O)Nc3ccc4c(c3)OCO4)cc2C(=O)N([C@@H](C)CO)C[C@@H]1C	-35.9	1.1	·	57.5	·	·	·	·
